Measured values from ChEMBL document CHEMBL1133107, “3-(Hydroxymethyl)-bearing phosphatidylinositol ether lipid analogues and carbonate surrogates block PI3-K, Akt, and cancer cell growth” (J Med Chem, 2000).

What was measured:
HeLa = assay: Tested in vitro for their inhibitory activity against Hela(cervical) cell line; assay type: functional, cell-based; details: Homo sapiens
Procedure, shortened: (§1)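 Cells were seeded at 30 000 per well in DMEM with 10% FBS, and drugs were added 16 h later. Growth continued for 3 days in DMEM/10% FBS with or without a range of drug concentrations. Cells were then counted on a hemocytometer to give growth-inhibition IC50.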

HT-29 = assay: Tested in vitro for their inhibitory activity against HT-29 (colon) cell line; assay type: functional, cell-based; details: Homo sapiens; procedure, shortened: as §1
MCF7 = assay: Tested in vitro for their inhibitory activity against MCF-7(breast) cell line; assay type: functional, cell-based; details: Homo sapiens; procedure, shortened: as §1
[1] = biological target: Serine/threonine-protein kinase AKT (Homo sapiens, UniProt P31751+Q9Y243+P31749); assay: Inhibition of Akt (proto-oncogenic serine/threonine PKB) kinase; assay type: protein assay
[2] = Inhibition of murine p100/p85 PI3-K (phosphatidylinositol 3-kinase); set-up: species or system Mus musculus
PC-3 = assay: Tested in vitro for their inhibitory activity against PC-3(prostate) cell line.; assay type: functional, cell-based; details: Homo sapiens; procedure, shortened: as §1

IC50 (HeLa) [µM]	IC50 (HT-29) [µM]	IC50 (MCF7) [µM]	IC50 [1] [µM]	IC50 [2] [µM]	IC50 (PC-3) [µM]	SMILES
2.5	10	1.2	5	83	2	CCCCCCCCCCCCCCCCCCOC[C@H](COC(=O)O[C@@H]1[C@H](O)[C@H](CO)[C@@H](O)[C@H](O)[C@@H]1O)OC
7.5	7.5	2	9.1	18.5	2	CCCCCCCCCCCCCCCCCCOC[C@H](COP(=O)(O)O[C@@H]1[C@H](O)[C@@H](CO)[C@@H](O)[C@H](O)[C@@H]1O)OC
7	–	7.2	–	14.8	–	CCCCCCCCCCCCCCCCCCOC[C@H](COP(=O)(O)O[C@H]1[C@@H](O)[C@@H](O)[C@H](O)C[C@H]1O)OC
1	4.5	5	7.8	31	4	CCCCCCCCCCCCCCCCCCOC[C@H](COP(=O)(O)O[C@@H]1[C@H](O)[C@H](CO)[C@@H](O)[C@H](O)[C@@H]1O)OC
> 20	12	12.5	32	21.3	10	CCCCCCCCCCCCCCCCCCOC[C@H](COC(=O)O[C@@H]1[C@H](O)[C@@H](CO)[C@@H](O)[C@H](O)[C@@H]1O)OC
30	2.5	12	12.5	15.5	7	CCCCCCCCCCCCCCCCCCOC[C@H](COC(=O)O[C@H]1[C@@H](O)[C@@H](O)[C@H](O)C[C@H]1O)OC
